These results are taken from ChEMBL document CHEMBL3526123, “Hepatobiliary disposition of 17-OHPC and taurocholate in fetal human hepatocytes: a comparison with adult human hepatocytes” (Drug Metab Dispos, 2013).

The subject of data set [1] is Hepatocyte. Kind of data set: Drug uptake in sandwich-cultured human fetal hepatocytes at 1 uM after 20 mins in presence of warm media at 37 degC by liquid scintillation counting method. In kind it is ADME, cell-based.
Data set [2] relates to Hepatocyte. The data set is described as follows: Drug uptake in sandwich-cultured human adult hepatocytes at 1 uM after 20 mins in presence of cold media at 4 degC by liquid scintillation counting method. Format: ADME, cell-based. In outline: (§1)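 Sandwich-cultured hepatocytes were loaded for 20 min in standard HBSS containing 1 µM 17-OHPC and 1 µM TCA, at 37°C or at 4°C. Cells were washed ice-cold, and efflux was started with Ca2+/Mg2+-free HBSS at the matching temperature. Media and lysates were counted by liquid scintillation and normalized to protein. Triplicate treatments.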

The target in data set [3] is T1, Bile salt export pump (Homo sapiens, UniProt O95342). Kind of data set: Inhibition of ABCB11-mediated taurocholate efflux in sandwich-cultured human fetal hepatocytes at 0.5 to 10 uM. Format: ADME, cell-based, Hepatocyte. In outline: (§2)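 Sandwich-cultured hepatocytes (Matrigel overlay) were given 1 µM [3H]taurocholic acid in standard HBSS at 37°C, with or without increasing 17-OHPC or cyclosporine A (40 µM, positive control). Efflux was run in standard versus Ca2+/Mg2+-free HBSS, with inhibitor present. Canalicular efflux is the buffer difference, set to 100% in controls. Uptake was from scintillation counts normalized to Bradford protein. Triplicates; fetal n = 4, adult n = 6.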
T1 sequence (O95342 whole entry): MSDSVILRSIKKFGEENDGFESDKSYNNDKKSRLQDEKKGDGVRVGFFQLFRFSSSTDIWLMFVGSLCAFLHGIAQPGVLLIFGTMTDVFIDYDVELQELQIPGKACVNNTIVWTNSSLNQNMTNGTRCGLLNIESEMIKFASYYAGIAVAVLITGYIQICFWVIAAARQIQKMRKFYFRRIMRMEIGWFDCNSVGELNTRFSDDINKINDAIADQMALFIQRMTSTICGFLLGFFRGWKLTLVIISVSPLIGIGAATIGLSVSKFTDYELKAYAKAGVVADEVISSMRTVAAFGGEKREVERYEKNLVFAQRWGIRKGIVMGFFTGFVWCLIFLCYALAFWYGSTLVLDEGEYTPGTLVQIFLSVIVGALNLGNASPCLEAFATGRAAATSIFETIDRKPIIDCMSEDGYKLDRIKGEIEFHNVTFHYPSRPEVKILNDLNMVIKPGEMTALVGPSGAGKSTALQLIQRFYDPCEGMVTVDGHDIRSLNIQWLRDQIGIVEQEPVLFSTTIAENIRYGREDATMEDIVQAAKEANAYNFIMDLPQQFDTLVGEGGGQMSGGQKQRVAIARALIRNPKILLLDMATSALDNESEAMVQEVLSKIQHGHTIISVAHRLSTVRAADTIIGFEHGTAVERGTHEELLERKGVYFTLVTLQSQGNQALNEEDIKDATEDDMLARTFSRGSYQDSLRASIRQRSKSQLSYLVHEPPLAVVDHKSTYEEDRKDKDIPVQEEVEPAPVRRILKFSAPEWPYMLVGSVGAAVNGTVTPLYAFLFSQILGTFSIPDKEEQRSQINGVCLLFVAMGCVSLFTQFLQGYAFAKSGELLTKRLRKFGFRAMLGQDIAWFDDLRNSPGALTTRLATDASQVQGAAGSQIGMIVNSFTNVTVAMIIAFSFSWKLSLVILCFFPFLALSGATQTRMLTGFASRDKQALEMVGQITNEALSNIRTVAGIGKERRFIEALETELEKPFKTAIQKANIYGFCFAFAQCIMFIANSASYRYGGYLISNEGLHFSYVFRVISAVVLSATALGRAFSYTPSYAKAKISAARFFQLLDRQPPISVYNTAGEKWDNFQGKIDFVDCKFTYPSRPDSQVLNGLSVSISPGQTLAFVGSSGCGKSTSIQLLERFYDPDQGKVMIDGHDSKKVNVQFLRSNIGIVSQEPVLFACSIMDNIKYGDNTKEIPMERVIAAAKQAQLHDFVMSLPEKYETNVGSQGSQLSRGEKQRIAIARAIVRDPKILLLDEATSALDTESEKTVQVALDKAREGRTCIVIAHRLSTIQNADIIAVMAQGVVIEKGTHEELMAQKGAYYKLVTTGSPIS

Data set [4] deals with Hepatocyte. The data set is described as follows: Drug uptake in sandwich-cultured human adult hepatocytes at 1 uM after 20 mins in presence of warm media at 37 degC by liquid scintillation counting method. In kind it is ADME, cell-based. In outline:
as §1

The target in data set [5] is T1, Bile salt export pump. The data set is described as follows: Inhibition of ABCB11-mediated taurocholate efflux in sandwich-cultured human adult hepatocytes at 5 to 100 uM. In kind it is ADME, cell-based, Hepatocyte. In outline: as §2
Data set [6] has as its target T1, Bile salt export pump. Kind of data set: Inhibition of ABCB11-mediated taurocholate total uptake in sandwich-cultured human adult hepatocytes at >50 uM. In kind it is ADME, cell-based, Hepatocyte. In outline:
as §2

The test system of data set [7] is Hepatocyte. The data set is described as follows: Drug accumulation in sandwich-cultured human adult hepatocytes assessed per mg protein under Ca2+/Mg2+ conditions. Format: ADME, cell-based.
In data set [8] the test system is Hepatocyte. The data set is described as follows: Drug accumulation in sandwich-cultured human fetal hepatocytes assessed per mg protein under Ca2+/Mg2+ free conditions. Format: ADME, cell-based.
Data set [9] in a line: Cmax in adult human plasma. Format: ADME, cell-free.
The subject of data set [10] is Hepatocyte. Kind of data set: Drug accumulation in sandwich-cultured human adult hepatocytes assessed per mg protein under Ca2+/Mg2+ free conditions. Format: ADME, cell-based.
Data set [11] concerns the target T1, Bile salt export pump. Kind of data set: Inhibition of ABCB11-mediated taurocholate total uptake in sandwich-cultured human fetal hepatocytes at >0.5 uM. In kind it is ADME, cell-based, Hepatocyte. In outline: as §2
For data set [12], the system named is Hepatocyte. Kind of data set: Drug accumulation in sandwich-cultured human fetal hepatocytes assessed per mg protein under Ca2+/Mg2+ conditions. In kind it is ADME, cell-based.
Data set [13] relates to Hepatocyte. Kind of data set: Drug uptake in sandwich-cultured human fetal hepatocytes at 1 uM after 20 mins in presence of cold media at 4 degC by liquid scintillation counting method. Format: ADME, cell-based.
The subject of data set [14] is Hepatocyte. Kind of data set: Drug excretion in sandwich-cultured human fetal hepatocytes assessed as mean biliary index. Format: ADME, cell-based. In outline:
(§3)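 Sandwich-cultured hepatocytes (Matrigel overlay, 0.233 mg/ml) were rinsed twice and equilibrated 10 min at 37°C in standard or Ca2+/Mg2+-free HBSS. 1 µM [3H]taurocholate or [3H]17-OHPC in standard HBSS was then added. Accumulation was measured by scintillation counting and normalized to Bradford protein. BEI = (accumulation with Ca/Mg − accumulation without)/accumulation with Ca/Mg × 100. Reported as mean ± S.D. across cultures.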

Data set [15] relates to Hepatocyte. The data set is described as follows: Drug excretion in sandwich-cultured human adult hepatocytes assessed as mean biliary index. In kind it is ADME, cell-based. In outline:
as §3

The nature of data set [16]: Cmax in human cord blood.
Data set [17] has as its system Hepatocyte. The data set is described as follows: Total drug uptake in sandwich-cultured human fetal hepatocytes assessed per mg protein at 1 uM after 20 mins in presence of rifampin by liquid scintillation counting method. Format: ADME, cell-based. In outline: (§4)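 Sandwich-cultured hepatocytes received 1 µM radiolabeled test compound in HBSS at 37°C, with or without cyclosporine A, verapamil or rifampin. After an ice-cold wash, efflux was started with Ca2+/Mg2+-free HBSS for 20 min. Media and lysates were counted by liquid scintillation. Total uptake is expressed as pmol/mg protein (Bradford), mean ± S.D.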

For data set [18], the system named is Hepatocyte. The data set is described as follows: Total drug uptake in sandwich-cultured human adult hepatocytes assessed per mg protein at 1 uM after 20 mins in absence of rifampin by liquid scintillation counting method. Format: ADME, cell-based. In outline:
as §4

Data set [19] has as its system Hepatocyte. The data set is described as follows: Total drug uptake in sandwich-cultured human adult hepatocytes assessed per mg protein at 1 uM after 20 mins in presence of verapamil by liquid scintillation counting method. In kind it is ADME, cell-based. In outline:
as §4

In data set [20] the test system is Hepatocyte. Kind of data set: Total drug uptake in sandwich-cultured human fetal hepatocytes assessed per mg protein at 1 uM after 20 mins in absence of cyclosporine A by liquid scintillation counting method. In kind it is ADME, cell-based. In outline: as §4
The test system of data set [21] is Hepatocyte. The data set is described as follows: Total drug uptake in sandwich-cultured human fetal hepatocytes assessed per mg protein at 1 uM after 20 mins in presence of cyclosporine A by liquid scintillation counting method. In kind it is ADME, cell-based. In outline:
as §4

In data set [22] the test system is Hepatocyte. The data set is described as follows: Total drug uptake in sandwich-cultured human adult hepatocytes assessed per mg protein at 1 uM after 20 mins in presence of cyclosporine A by liquid scintillation counting method. In kind it is ADME, cell-based. In outline:
as §4

Data set [23] concerns Hepatocyte. Kind of data set: Total drug uptake in sandwich-cultured human fetal hepatocytes assessed per mg protein at 1 uM after 20 mins in absence of rifampin by liquid scintillation counting method. In kind it is ADME, cell-based. In outline: as §4
Data set [24] deals with Hepatocyte. The data set is described as follows: Total drug uptake in sandwich-cultured human fetal hepatocytes assessed per mg protein at 1 uM after 20 mins in absence of verapamil by liquid scintillation counting method. In kind it is ADME, cell-based. In outline:
as §4

The test system of data set [25] is Hepatocyte. Kind of data set: Total drug uptake in sandwich-cultured human adult hepatocytes assessed per mg protein at 1 uM after 20 mins in presence of rifampin by liquid scintillation counting method. In kind it is ADME, cell-based. In outline: as §4
Data set [26] concerns Hepatocyte. The data set is described as follows: Total drug uptake in sandwich-cultured human adult hepatocytes assessed per mg protein at 1 uM after 20 mins in absence of verapamil by liquid scintillation counting method. Format: ADME, cell-based. In outline:
as §4

In data set [27] the test system is Hepatocyte. The data set is described as follows: Total drug uptake in sandwich-cultured human fetal hepatocytes assessed per mg protein at 1 uM after 20 mins in presence of verapamil by liquid scintillation counting method. Format: ADME, cell-based. In outline: as §4
In data set [28] the test system is Hepatocyte. The data set is described as follows: Total drug uptake in sandwich-cultured human adult hepatocytes assessed per mg protein at 1 uM after 20 mins in absence of cyclosporine A by liquid scintillation counting method. Format: ADME, cell-based. In outline:
as §4

With `CCCCCC(=O)O[C@]1(C(C)=O)CC[C@H]2[C@@H]3CCC4=CC(=O)CC[C@]4(C)[C@H]3CC[C@@]21C` [HYDROXYPROGESTERONE CAPROATE], the Drug uptake result is given as “Active” in [1]; “Not Active” in data set [2]; “Active” in data set [4]; 680 pmol in data set [7]; 294 pmol in data set [8]; 628 pmol in [10]. In addition, the Drug uptake is on record as 320 pmol in data set [12] and “Not Active” in data set [13]. Moreover, the “inhibition (INH)” value in data set [3], in data set [5], in data set [6] and in [11] was “Active” throughout. Further, the results for the Cmax in data set [9] and in [16] were 70 nM and 20 nM, respectively. For the same compound, the Drug excretion in data set [14] was determined as 7%; in [15], 6.2%.

On to `[3H]C1C2=CC(=O)C([3H])C([3H])[C@]2(C)[C@H]2CC[C@@]3(C)[C@@H](CC[C@]3(O[14C](=O)CCCCC)C(C)=O)[C@@H]2C1[3H]` (some centres undefined), for which the Drug uptake in data set [17] was determined as 241 pmol; in data set [18], 611 pmol; in data set [19], 347 pmol; in [20], 284 pmol; in data set [21], 304 pmol; in data set [22] it was 494 pmol. Also, the Drug uptake in data set [23] was 267 pmol; in data set [24], 263 pmol; in data set [25], 565 pmol; in [26], 341 pmol; in data set [27], 281 pmol; in [28], 476 pmol.

Take `C[C@H](CCC(=O)NCCS(=O)(=O)O)[C@H]1CC[C@H]2[C@@H]3[C@H](O)C[C@@H]4C[C@H](O)CC[C@]4(C)[C@H]3C[C@H](O)[C@]12C` [TAUROCHOLIC ACID]: the Drug uptake result in data set [1] is listed as “Active”; in data set [7], 85 pmol; in [8], 23 pmol; in [10], 21 pmol; in data set [12], 34 pmol; in [13], “Not Active”.

For orientation: Cmax means the maximum level reached in the sampled fluid or tissue.
